PMC5338039 (Biochemistry, 2017)
Entries after “also recorded” stand apart in the source; their conditions may differ.

Columns and labels:
[1] = target: T1, GPR55 F6.55A (Homo sapiens, UniProt Q9Y2T6, F246A); experiment: SRE luciferase assay, F6.55A mutant; assay type: cell-based; conditions: for SRE response compared with WT (in words): F6.55A
In short: (§1)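 HA-tagged human GPR55 (WT or sequence-confirmed site-directed mutant, pcDNA3) co-transfected by lipofection with pGL4.33 luc2P/SRE reporter into HEK293 cells; 60,000 cells/well, switched to 1% FBS/DMEM after 5 h, overnight. Agonist test compounds (10 mM DMSO stocks) added for 5 h in serum-free DMEM, 37°C. Cells lysed 10 min at room temperature, luciferin injected, luminescence read immediately (RLU). EC50 from sigmoidal nonlinear regression.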

[2] = target: GPR55 Q7.36N (Homo sapiens, UniProt Q9Y2T6, Q271N); experiment: SRE luciferase assay, Q7.36N mutant; assay type: cell-based; conditions: for SRE response compared with WT (in words): Q7.36N
GPR55 Q7.36N, sequence (Q9Y2T6 whole entry Q271N): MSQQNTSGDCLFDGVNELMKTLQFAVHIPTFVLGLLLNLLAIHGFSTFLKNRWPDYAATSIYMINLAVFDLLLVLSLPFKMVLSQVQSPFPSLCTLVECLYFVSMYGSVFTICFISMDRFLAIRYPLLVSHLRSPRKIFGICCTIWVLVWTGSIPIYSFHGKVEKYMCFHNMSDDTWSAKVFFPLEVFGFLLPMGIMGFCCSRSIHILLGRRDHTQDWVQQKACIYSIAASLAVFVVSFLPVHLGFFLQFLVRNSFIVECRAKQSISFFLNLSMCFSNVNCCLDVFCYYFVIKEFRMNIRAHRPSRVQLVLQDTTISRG
In short: as §1

[3] = target: T2, GPR55 Y3.32F (Homo sapiens, UniProt Q9Y2T6, Y101F); experiment: SRE luciferase assay, Y3.32F mutant; assay type: cell-based; conditions: for SRE response compared with WT (in words): Y3.32F
T2 sequence (Q9Y2T6 whole entry Y101F): as the sequence (Q9Y2T6 whole entry Q271N) above, with Y101F, N271Q counted along it
In short: as §1

[4] = target: T3, GPR55 F6.48A (Homo sapiens, UniProt Q9Y2T6, F239A); experiment: SRE luciferase assay, F6.48A mutant; assay type: cell-based; conditions: for SRE response compared with WT (in words): F6.48A
T3 sequence (Q9Y2T6 whole entry F239A): as the sequence (Q9Y2T6 whole entry Q271N) above, with F239A, N271Q counted along it
In short: as §1

[5] = target: T4, GPR55 E3.29A (Homo sapiens, UniProt Q9Y2T6, E98A); experiment: SRE luciferase assay, E3.29A mutant; assay type: cell-based; conditions: for SRE response compared with WT (in words): E3.29A
T4 sequence (Q9Y2T6 whole entry E98A): as the sequence (Q9Y2T6 whole entry Q271N) above, with E98A, N271Q counted along it
In short: as §1

[6] = target: T5, GPR55 M3.36A (Homo sapiens, UniProt Q9Y2T6, M105A); experiment: SRE luciferase assay, M3.36A mutant; assay type: cell-based; conditions: for SRE response compared with WT (in words): M3.36A
T5 sequence (Q9Y2T6 whole entry M105A): as the sequence (Q9Y2T6 whole entry Q271N) above, with M105A, N271Q counted along it
In short: as §1

[7] = target: T6, GPR55 F6.55L (Homo sapiens, UniProt Q9Y2T6, F246L); experiment: SRE luciferase assay, F6.55L mutant; assay type: cell-based; conditions: for SRE response compared with WT (in words): F6.55L
T6 sequence (Q9Y2T6 whole entry F246L): as the sequence (Q9Y2T6 whole entry Q271N) above, with F246L, N271Q counted along it
In short: as §1

[8] = target: GPR55 H(170)F (Homo sapiens, UniProt Q9Y2T6, H170F); experiment: SRE luciferase assay, H; assay type: cell-based; conditions: for SRE response compared with WT (in words): H(170)F
GPR55 H(170)F, sequence (Q9Y2T6 whole entry H170F): as the sequence (Q9Y2T6 whole entry Q271N) above, with H170F, N271Q counted along it
In short: as §1

[9] = target: T7, GPR55 E3.29L (Homo sapiens, UniProt Q9Y2T6, E98L); experiment: SRE luciferase assay, E3.29L mutant; assay type: cell-based; conditions: for SRE response compared with WT (in words): E3.29L
T7 sequence (Q9Y2T6 whole entry E98L): as the sequence (Q9Y2T6 whole entry Q271N) above, with E98L, N271Q counted along it
In short: as §1

[10] = target: T8, GPR55 Y3.32L (Homo sapiens, UniProt Q9Y2T6, Y101L); experiment: SRE luciferase assay, Y3.32L mutant; assay type: cell-based; conditions: for SRE response compared with WT (in words): Y3.32L
T8 sequence (Q9Y2T6 whole entry Y101L): as the sequence (Q9Y2T6 whole entry Q271N) above, with Y101L, N271Q counted along it
In short: as §1

[11] = target: T9, GPR55 C(260)A (Homo sapiens, UniProt Q9Y2T6, C260A); experiment: SRE luciferase assay, C; assay type: cell-based
T9 sequence (Q9Y2T6 whole entry C260A): as the sequence (Q9Y2T6 whole entry Q271N) above, with C260A, N271Q counted along it
In short: as §1

[12] = target: T10, GPR55 C(10)A (Homo sapiens, UniProt Q9Y2T6, C10A); experiment: SRE luciferase assay, C; assay type: cell-based
T10 sequence (Q9Y2T6 whole entry C10A): as the sequence (Q9Y2T6 whole entry Q271N) above, with C10A, N271Q counted along it
In short: as §1

[13] = target: GPR55 Q7.36A (Homo sapiens, UniProt Q9Y2T6, Q271A); experiment: SRE luciferase assay, Q7.36A mutant; assay type: cell-based; conditions: for SRE response compared with WT (in words): Q7.36A
GPR55 Q7.36A, sequence (Q9Y2T6 whole entry Q271A): as the sequence (Q9Y2T6 whole entry Q271N) above, with N271A counted along it
In short: as §1

[14] = target: T11, GPR55 K2.60A (Homo sapiens, UniProt Q9Y2T6, K80A); experiment: SRE luciferase assay, K2.60A mutant; assay type: cell-based
T11 sequence (Q9Y2T6 whole entry K80A): as the sequence (Q9Y2T6 whole entry Q271N) above, with K80A, N271Q counted along it
In short: as §1

[15] = target: GPR55 Q6.58M (Homo sapiens, UniProt Q9Y2T6, Q249M); experiment: SRE luciferase assay, Q6.58M mutant; assay type: cell-based; conditions: for SRE response compared with WT (in words): Q6.58M
GPR55 Q6.58M, sequence (Q9Y2T6 whole entry Q249M): as the sequence (Q9Y2T6 whole entry Q271N) above, with Q249M, N271Q counted along it
In short: as §1

[16] = test system: GPR55; conditions: agonist screen of the NIH library; cited from earlier work
[17] = target: T12, WT GPR55 (Homo sapiens, UniProt Q9Y2T6); experiment: SRF luciferase assay, WT GPR55; assay type: cell-based
T12 sequence (Q9Y2T6 whole entry): as the sequence (Q9Y2T6 whole entry Q271N) above, with N271Q counted along it

[18] = target: T5, GPR55 M3.36A; experiment: SRF luciferase assay, M3.36A mutant; assay type: cell-based
[19] = target: T10, GPR55 C(10)A; experiment: SRF luciferase assay, C; assay type: cell-based
[20] = target: T8, GPR55 Y3.32L; experiment: SRF luciferase assay, Y3.32L mutant; assay type: cell-based
[21] = target: T11, GPR55 K2.60A; experiment: SRF luciferase assay, K2.60A mutant; assay type: cell-based
[22] = target: T3, GPR55 F6.48A; experiment: SRF luciferase assay, F6.48A mutant; assay type: cell-based
[23] = target: T2, GPR55 Y3.32F; experiment: SRF luciferase assay, Y3.32F mutant; assay type: cell-based
[24] = target: T12, WT GPR55; experiment: SRE luciferase assay, WT GPR55; assay type: cell-based
[25] = target: T6, GPR55 F6.55L; experiment: SRF luciferase assay, F6.55L mutant; assay type: cell-based
[26] = target: T4, GPR55 E3.29A; experiment: SRF luciferase assay, E3.29A mutant; assay type: cell-based
[27] = target: T9, GPR55 C(260)A; experiment: SRF luciferase assay, C; assay type: cell-based
[28] = target: T1, GPR55 F6.55A; experiment: SRF luciferase assay, F6.55A mutant; assay type: cell-based
[29] = target: T7, GPR55 E3.29L; experiment: SRF luciferase assay, E3.29L mutant; assay type: cell-based

T1 sequence (Q9Y2T6 whole entry F246A): as the sequence (Q9Y2T6 whole entry Q271N) above, with F246A, N271Q counted along it

l-α-lysophosphatidylinositol [LPI]
SRE response compared with WT (in words) [1]: little to no effect | SRE response compared with WT (in words) [2]: little to no effect | SRE response compared with WT (in words) [3]: right shifted curves; also recorded: reduced signaling | SRE response compared with WT (in words) [4]: right shifted curves; also recorded: reduces LPI's ability to signal | SRE response compared with WT (in words) [5]: slight response at high concentrations of LPI; also recorded: loss of function | SRE response compared with WT (in words) [6]: right shifted curves; also recorded: reduces LPI's ability to signal | SRE response compared with WT (in words) [7]: little to no effect | SRE response compared with WT (in words) [8]: right shifted curves; also recorded: reduced signaling | SRE response compared with WT (in words) [9]: slight response at high concentrations of LPI | SRE response compared with WT (in words) [10]: right shifted curves; also recorded: reduced signaling | SRE response compared with WT (in words) ([11]; C(260)A): right shifted curves | SRE response compared with WT (in words) ([12]; C(10)A): right shifted curves | SRE response compared with WT (in words) [13]: little to no effect | SRE response compared with WT (in words) [14]: did not show any LPI-induced responses; also recorded: loss of function | SRE response compared with WT (in words) [15]: little to no effect; also recorded: essentially no effect

Cc1cccc(N2CCN(C(=O)c3cc(S(=O)(=O)N(C)C)ccc3N3CCCC3)CC2)c1C [ML184, 3-[4-(2,3-dimethylphenyl)piperazine-1-carbonyl]-N,N-dimethyl-4-pyrrolidin-1-ylbenzenesulfonamide]
EC50 [16]: 263 nM | EC50 [17]: 33 nM | EC50 [1]: 840 nM | SRE response compared with WT (in words) [1]: right shifted curves | Fold/WT, SRE EC50 ([1]; F6.55A vs WT): 15 fold | EC50 [2]: 154 nM | SRE response compared with WT (in words) [2]: retains WT signalling | Fold/WT, SRE EC50 ([2]; Q7.36N vs WT): 3 fold | EC50 [3]: 1660 nM | SRE response compared with WT (in words) [3]: right shifted SRE response curves | Fold/WT, SRE EC50 ([3]; Y3.32F vs WT): 30 fold | EC50 [18]: 2040 nM | SRF response compared with WT (in words) ([18]; M3.36A): reduced responses | Fold/WT, SRF EC50 ([18]; M3.36A vs WT): 62 fold | EC50 [4]: 514 nM | SRE response compared with WT (in words) [4]: SRE induction comparable to wild-type; also recorded: increased EC50 values | Fold/WT, SRE EC50 ([4]; F6.48A vs WT): 9 fold | EC50 [19]: 554 nM | SRF response compared with WT (in words) ([19]; C(10)A): less response than WT | Fold/WT, SRF EC50 ([19]; C(10)A vs WT): 17 fold | EC50 [20]: 864000 nM | SRF response compared with WT (in words) ([20]; Y3.32L): right shifted curves | Fold/WT, SRF EC50 ([20]; Y3.32L vs WT): 26182 fold | SRF response compared with WT (in words) [21]: not able to induce any response; also recorded: complete loss of signalling | EC50, SRF response ([21]; transfected HEK293, n ≥ 3): NO response | EC50 [22]: 335 nM | SRF response compared with WT (in words) ([22]; F6.48A): reduced responses | Fold/WT, SRF EC50 ([22]; F6.48A vs WT): 10 fold | EC50 [5]: > 30000 nM | SRE response compared with WT (in words) [5]: profound reduction of receptor signalling; also recorded: very little responses | EC50 [23]: 851 nM | SRF response compared with WT (in words) ([23]; Y3.32F): right shifted curves | Fold/WT, SRF EC50 ([23]; Y3.32F vs WT): 26 fold | EC50 [24]: 56 nM | EC50 [6]: 900 nM | SRE response compared with WT (in words) [6]: SRE induction comparable to wild-type; also recorded: increased EC50 values | Fold/WT, SRE EC50 ([6]; M3.36A vs WT): 16 fold | EC50 [7]: 5130 nM | SRE response compared with WT (in words) [7]: right shifted curves | Fold/WT, SRE EC50 ([7]; F6.55L vs WT): 92 fold | EC50 [8]: 341 nM | SRE response compared with WT (in words) [8]: slight difference from that of WT | Fold/WT, SRE EC50 ([8]; H(170)F vs WT): 6 fold | EC50 [25]: 10500 nM | SRF response compared with WT (in words) ([25]; F6.55L): higher EC50 values than WT | Fold/WT, SRF EC50 ([25]; F6.55L vs WT): 318 fold | EC50 [9]: > 30000 nM | SRE response compared with WT (in words) [9]: profound reduction of receptor signalling; also recorded: very little responses | EC50 [26]: > 30000 nM | SRF response compared with WT (in words) ([26]; E3.29A): reduced responses | EC50 [10]: 9510 nM | SRE response compared with WT (in words) [10]: right shifted SRE response curves | Fold/WT, SRE EC50 ([10]; Y3.32L vs WT): 170 fold | EC50 [11]: 657 nM | Fold/WT, SRE EC50 ([11]; C(260)A vs WT): 12 fold | EC50 [12]: 635 nM | Fold/WT, SRE EC50 ([12]; C(10)A vs WT): 11 fold | EC50 [27]: 363 nM | SRF response compared with WT (in words) ([27]; C(260)A): less response than WT | Fold/WT, SRF EC50 ([27]; C(260)A vs WT): 11 fold | EC50 [13]: 230 nM | SRE response compared with WT (in words) [13]: retains WT signalling | Fold/WT, SRE EC50 ([13]; Q7.36A vs WT): 4 fold | SRE response compared with WT (in words) [14]: complete loss of signalling; also recorded: did not show any response | EC50, SRE response ([14]; transfected HEK293, n ≥ 3): NO response | EC50 [28]: 550 nM | SRF response compared with WT (in words) ([28]; F6.55A): higher EC50 values than WT | Fold/WT, SRF EC50 ([28]; F6.55A vs WT): 17 fold | EC50 [15]: 72 nM | SRE response compared with WT (in words) [15]: retained WT signalling; also recorded: almost identical to that of WT | Fold/WT, SRE EC50 ([15]; Q6.58M vs WT): 1 fold | EC50 [29]: > 30000 nM | SRF response compared with WT (in words) ([29]; E3.29L): reduced responses
